Only some compounds are listed: those with a hit (about 4.5% of all), similar ones and a draw of the others.
MrgX1 ag: agonists of human MrgX1 receptor. MrgX1-HEK293 cells, Fluo-4 calcium fluorescence, agonist mode; active compounds read high. B-score at 10 µM. AID 588627. 310,000 tested, 0.44% active;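 active = calcium response B-score plate-corrected fluorescence ratio at least 3 library SD, with starting fluorescence B-score inside 5 SD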
Target sequence (Q96LB2 whole entry, looked up): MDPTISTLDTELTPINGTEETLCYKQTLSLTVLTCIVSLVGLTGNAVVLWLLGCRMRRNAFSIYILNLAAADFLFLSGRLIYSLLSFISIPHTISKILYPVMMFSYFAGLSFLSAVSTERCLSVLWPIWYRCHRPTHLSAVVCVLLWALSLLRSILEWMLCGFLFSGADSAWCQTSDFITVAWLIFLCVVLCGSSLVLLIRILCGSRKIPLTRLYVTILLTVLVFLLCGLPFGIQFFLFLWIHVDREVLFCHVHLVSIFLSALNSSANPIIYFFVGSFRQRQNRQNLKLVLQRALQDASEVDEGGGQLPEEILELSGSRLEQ
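System: HEK293 cells stably expressing human MrgX1 receptor; Dosing: test compound in the initial addition of three; Schedule: overnight plating, then 30 min 37 °C plus 30 min room-temperature dye loading; Detection: kinetic calcium dye fluorescence, Fluo-4 NW; Controls: per-plate positive and negative controls for Z′ factor.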
MrgX1 antag: human MrgX1 receptor antagonism, primary screen | 310,000 tested, 1.3% active | B-score at 10 µM | MRGX1-HEK293 calcium flux, Fluo-4, BAM8-22 antagonism; active compounds read low | Q96LB2;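 active = calcium-response B-score plate-corrected more than 3 library SD below zero, starting fluorescence within 5 deviations, no agonist response on first addition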;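 note: peak minus trough fluorescence over baseline after final BAM8-22 challenge near maximal dose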
PHOSPHO1 inh: inhibitors of human PHOSPHO1 phosphatase; Q8TCT1; recombinant PHOSPHO1, absorbance phosphatase assay; inhibition, % at 13.3 µM; 290,000 tested, 1.1% active; AID 1565; in the data active = inhibition above about 60%
RGS4 act: RGS4 potentiation or activation. HEK293 M3R/inducible RGS4, carbachol calcium flux Fluo4; active compounds read low. AID 463111. 310,000 tested, 0.92% active. B-score at 10 µM;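 active = B-score of the integrated calcium signal more than 4 SD below the library mean, with starting fluorescence not abnormally high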;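 note: negative B-score means reduced calcium response which marks RGS4 activation or potentiation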
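System: HEK293 FlpIn-TREx cells, stable M3R, doxycycline-inducible RGS4. Timing: overnight RGS4 induction, 30 min dye load 37 °C, 20 min compound RT. Also added: carbachol, ECmax concentration. Measured by: Fluo4 fluorescence kinetic imaging of calcium. Evaluation: integrated calcium ratio converted to B score.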
RGS4 inh: inhibitors of human RGS4 | B-score at 10 µM | 310,000 tested, 0.45% active | P49798 | HEK293 M3R/RGS4 inducible, Fluo-4 calcium flux; active compounds read high; triggered by carbachol at its EC20;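 active = B-score, a plate-corrected calcium signal, over three deviations above library mean, with baseline fluorescence within five deviations of library mean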;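 note: RGS4 expression induced by doxycycline in cells with stable M3 receptor; B-score is computed from the integrated fluorescence ratio over baseline after carbachol; higher B-score means a larger calcium signal and so more RGS4 inhibition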
MrgX1 PAM: human MrgX1 positive allosteric modulation, primary screen. MrgX1-HEK293, Fluo-4 calcium flux, FDSS; active compounds read high. AID 588675. 310,000 tested, 0.63% active. Q96LB2. B-score at 10 µM;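 active = plate-corrected calcium response at least 3 library SD above typical, normal starting fluorescence, not activating the receptor alone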;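 note: compound read alongside a low EC10 to EC30 dose of BAM8-22 agonist; peak minus trough fluorescence over baseline measured at the second addition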
Active calls of the source: *; i = inactive; . = no result shown; ! = not active in a repeat.

SMILES | MrgX1 ag | MrgX1 antag | PHOSPHO1 inh | RGS4 act | RGS4 inh | MrgX1 PAM
O=C(c1ccc(Cl)cc1)C(CN1CCCCC1)c1ccccc1 (stereo not drawn) | i | i | 24.2 | -8.33* | i | i
CN(C(=O)c1cncc(Br)c1)C1C2CC3CC(C2)CC1C3 (stereo not drawn) | i | i | 19.2 | i | i | i
CCOC(=O)CNC(=O)C1CCC(CNS(=O)(=O)c2cccc3nsnc23)CC1 (stereo not drawn) | i | i | 64.9* | i | i | i
Cn1nc(-c2ccc(C(=O)Nc3cccc(Cl)c3)cc2)c2ccccc2c1=O | i | i | -6.4 | i | i | i
CC(C)CCOc1ccc(C(=O)NCC(c2ccco2)N(C)C)cc1 (stereo not drawn) | i | i | 13.0 | -7.5* | i | i
CC(=O)c1ccc(NC(=O)Oc2ccccc2)cc1 | i | i | -1.2 | i | i | i
O=C(CC(Sc1ccc(Br)cc1)C(=O)O)c1ccc(Br)cc1 (stereo not drawn) | i | i | 31.3 | i | 6.93* | i
COc1cc([N+](=O)[O-])ccc1NC(=O)CCCOc1cc(C)ccc1C | i | i | 11.2 | i | i | i
Cn1c(CSc2nc3ccccc3s2)n[nH]c1=S | i | i | 72.8* | i | i | i
CC(C)N(Cc1ccccc1)C(=O)CN1C(=O)NC(Cc2ccccc2)(c2ccccc2)C1=O (stereo not drawn) | i | i | 38.1 | i | i | i
CSc1cccc(NC(=O)/C=C/c2ccco2)c1 | i | i | -13.4 | i | i | 6.54*
CC(C)N1C(=O)S/C(=C/c2ccc(Sc3nc4ccccc4[nH]3)o2)C1=O | i | -7* | -2.4 | i | i | i
COC(=O)c1[nH]c2ccccc2c1NC(=O)CNC1CCCCC1 | i | i | 49.2 | -6.99* | i | i
O=C(CCc1nnc(COc2ccccc2)o1)NCc1ccccc1C(F)(F)F | i | i | 14.6 | i | i | i
Cc1cc(C(=O)Nc2ccccc2C)on1 | i | i | 37.0 | i | i | i
CCOC(=O)c1c(C)[nH]c(C(=O)/C(C#N)=C/c2ccc(OCC)cc2)c1C | i | i | -13.2 | -7.58* | i | i
Cc1ccc(N(CC(=O)N2CCc3ccccc32)S(=O)(=O)c2cccs2)cc1 | i | i | -7.1 | i | i | i
CCN1C(=O)/C(=C/C=C2/CCCN2C)OC1=S | 27.2* | i | 24.8 | i | i | i
COC(=O)c1cc(NS(=O)(=O)c2ccc(NC(C)=O)cc2)ccc1Cl | i | i | 23.9 | i | i | i
CN(CC(=O)Nc1n[nH]c(=S)s1)S(=O)(=O)c1cccc2cccnc12 | i | i | 60.4* | i | i | i
O=C1CCC([N+](=O)[O-])C(c2ccc(C(F)(F)F)cc2)N1 (stereo not drawn) | i | i | . | i | i | i
CC(C)CC(=O)Nc1ccnn1C1CCN(C(=O)c2ccc(Cl)cc2F)CC1 | i | i | 29.3 | i | i | i
Cc1cc(C(=O)CSc2nnc3c(Cl)cc(Cl)cn23)c(C)n1C | i | i | -72.2 | i | i | i
N#C/C(=C\c1ccc[nH]1)C(=O)N1CCCCC1 | i | i | 51.9 | i | i | i
COc1ccc2[nH]c3c(NCCCOC(C)C)ncnc3c2c1 | i | i | . | -7.42* | i | i
COCCNC(=O)C(NC(=O)C1CCC(C)CC1)C(C)C (stereo not drawn) | i | i | 19.2 | i | i | i
CCc1nc(Nc2ccccc2F)c2oc3ccccc3c2n1 | i | i | . | i | i | 8.41*
CCC(N1CCOC1=O)S(=O)(=O)c1ccc(C)cc1 (stereo not drawn) | i | i | 93.0* | i | i | i
CCOc1ccc(NC(=O)CN(C)CC(=O)Nc2ccc(F)c(F)c2F)cc1OCC | i | i | 39.8 | i | i | i
CCOC(=O)c1c(-c2cccc([N+](=O)[O-])c2)csc1NC(=O)C1CC1 | i | i | 4.6 | -7.7* | i | i
